In PMC2709489 (Nature biotechnology, 2009):
Read-outs that look alike come from different tables or passages of the source.

What was measured:
[1] = biological target: mouse brain serine hydrolases (Homo sapiens, UniProt O75884); format: biochemical
[2] = biological target: T1, RBBP9 (Homo sapiens, UniProt O75884); format: biochemical
[3] = biological target: T2, GSTO1 (Homo sapiens, UniProt P78417); format: biochemical
T2 sequence (P78417 1-241): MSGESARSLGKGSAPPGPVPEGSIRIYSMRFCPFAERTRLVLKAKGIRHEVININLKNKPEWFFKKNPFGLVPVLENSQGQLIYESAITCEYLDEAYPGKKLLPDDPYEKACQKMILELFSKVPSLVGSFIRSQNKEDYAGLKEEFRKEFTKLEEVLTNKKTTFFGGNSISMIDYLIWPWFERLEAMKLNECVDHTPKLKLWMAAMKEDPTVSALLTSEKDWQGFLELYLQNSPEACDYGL

[4] = tested on: endogenous GSTO1 and other SE-rhodamine targets; format: biochemical, human
[5] = biological target: T1, RBBP9; experiment: Reversibility of RBBP9 inhibition by gel filtration; format: biochemical; conditions: emetine 500 μM or compound 2 50 μM, 30 min, then Sephadex G-25M
[6] = biological target: T1, RBBP9; experiment: Gel-based competitive ABPP of RBBP9 with varying Pluronic F-127; format: biochemical; conditions: compound 5 at 10 and 20 µM, emetine 20 µM; 400 nM RBBP9
[7] = biological target: T2, GSTO1; experiment: Reversibility of GSTO1 inhibition by gel filtration; format: biochemical; conditions: 6 and 9 at 280 μM, 7 and 8 at 28 μM, 30 min, then Sephadex G-25M
Procedure, shortened: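 Recombinant GSTO1 (2 μM) was incubated 30 min with DMSO or test compound, then split. One portion was labeled directly with SE-rhodamine. The other was passed over a Sephadex G-25M gel-filtration column before SE-rhodamine labeling. Both were resolved by SDS-PAGE with in-gel fluorescence read-out.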

T1 sequence (O75884 whole entry): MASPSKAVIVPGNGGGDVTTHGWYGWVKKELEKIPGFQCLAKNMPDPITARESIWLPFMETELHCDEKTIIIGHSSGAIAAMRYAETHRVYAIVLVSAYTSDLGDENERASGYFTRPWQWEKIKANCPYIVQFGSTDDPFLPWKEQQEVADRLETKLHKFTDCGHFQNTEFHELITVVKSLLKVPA
Sequence of mouse brain serine hydrolases (O75884 whole entry): as above

## CC[C@H]1CN2CCc3cc(OC)c(OC)cc3[C@@H]2C[C@@H]1C[C@H]1NCCc2cc(O)c(OC)cc21 [1a, Cephaeline]
[1]
  inhibition of RBBP9 by emetine analogues (competitive ABPP): inhibited RBBP9, albeit with reduced potency relative to emetine

## CCC1=C(C[C@H]2NCCc3cc(OC)c(OC)cc32)C[C@H]2c3cc(OC)c(OC)cc3CCN2C1 [1b, Dehydroemetine]
[2]
  inhibition of RBBP9: failed to inhibit RBBP9

## CC[C@H]1CN2CCc3cc(OC)c(OC)cc3[C@@H]2C[C@@H]1C[C@H]1NCCc2c1[nH]c1ccc(O)cc21 [1c, Tubulosine]
[1]
  inhibition of RBBP9 by emetine analogues (competitive ABPP): inhibited RBBP9, albeit with reduced potency relative to emetine

## CC[C@H]1CN2CCc3cc(OC)c(OC)cc3[C@@H]2C[C@@H]1C[C@H]1NCCc2cc(OC)c(OC)cc21 [Compound 1, Emetine]
[3]
  block of probe labeling of GSTO1 (FluoPol): did not block probe labeling of GSTO1
[4]; 20 μM
  effect on other SE-rhodamine targets in MDA-MB-231 proteome: did not inhibit the labeling of GSTO1 or any of the other SE-rhodamine targets
  inhibition of GSTO1 in MDA-MB-231 proteome: did not inhibit the labeling of GSTO1
[5]
  reversibility of RBBP9 inhibition: reversible
[6]
  effect of Pluronic F-127 on inhibitory activity: did not diminish the inhibitory activity

## COc1ccc2[nH]c([S+]([O-])Cc3ncc(C)c(OC)c3C)nc2c1 (stereo not drawn) [Compound 6, omeprazole]
[4]; 1 μM
  inhibition of GSTO1 in MDA-MB-231 proteome: lost
[4]; 20 μM
  inhibition of GSTO1 in MDA-MB-231 proteome: considerably less potent
[7]
  reversibility of GSTO1 inhibition: reversible

## CO[C@H]1/C=C/O[C@@]2(C)Oc3c(C)c(O)c4c(O)c(c(/C=N/N5CCN(C)CC5)c(O)c4c3C2=O)NC(=O)/C(C)=C\C=C\[C@H](C)[C@H](O)[C@@H](C)[C@@H](O)[C@@H](C)[C@H](OC(C)=O)[C@@H]1C [Compound 9, rifampicin]
[4]; 1 μM
  inhibition of GSTO1 in MDA-MB-231 proteome: lost
[4]; 20 μM
  inhibition of GSTO1 in MDA-MB-231 proteome: considerably less potent
[7]
  reversibility of GSTO1 inhibition: reversible

## N[C@@H](CCC(=O)N[C@@H](CS)C(=O)NCC(=O)O)C(=O)O [glutathione]
[3]
  block of probe labeling of GSTO1 (FluoPol): No labeling
